Calls of active or inactive are those of the source. No cut-off for these calls is given here.
Columns and labels:
[1] = system: L1210; assay: Cytotoxicity against mouse L1210 cells after 48 hrs by MTT assay; type: functional, cell-based; details: L1210, 48 h
[2] = Cytotoxicity against human KB-3-1 cells after 96 hrs by MTT assay; type: functional, cell-based; details: KB 3-1, 96 h
[3] = system: L1210; assay: Induction of cell cycle arrest in mouse L1210 cells assessed as accumulation at S phase at 5 uM incubated for 21 hrs by propidium iodide staining based flow cytometry (reference value: 32%); type: functional
[4] = Induction of 117-bp DNA (unknown origin) alkylation incubated for 5 mins to 24 hrs by gel shift assay
Summary of the method: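 117-bp pBS plasmid fragment (EcoRI/PvuII cut), 32P-labelled at EcoRI end, gel-purified. Incubated with drug (rising concentrations up to 50 μM, or fixed 50 μM for kinetics) in 1 mM Na cacodylate pH 7.0, dark, room temperature. Covalent complex seen as shifted band on native 6% PAGE in TBE, phosphorimaging; T1/2 taken as time to half-maximal shift.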

[5] = Induction of 117-bp DNA (unknown origin) alkylation assessed as incubation time required to obtain half of maximum of covalent drug/DNA complex incubated for 5 mins to 24 hrs by gel shift assay
Summary of the method: (§1)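 117-bp pBS EcoRI/PvuII fragment, 32P-end-labelled at EcoRI site, gel-purified; incubated with 50 μM drug in 1 mM Na cacodylate pH 7.0, dark, room temperature, 5 min to 24 h; 6% native polyacrylamide gel in TBE pH 8.3, ~5 h at 300 V; phosphorimaging of shifted band; T1/2 = time to half-maximal gel shift from quantification plots; nd if no maximum reached.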

[6] = Induction of 117-bp DNA (unknown origin) alkylation assessed as incubation time required to obtain maximum of covalent drug/DNA complex incubated for 5 mins to 24 hrs by gel shift assay
[7] = system: MC-38; assay: Antitumor activity against mouse C38 cells xenografted in mouse assessed as inhibition of tumor growth at 4 mg/kg, iv administered on day 12 and 24; type: functional
[8] = Induction of 117-bp DNA (unknown origin) alkylation at 50 uM incubated for 24 hrs by gel shift assay
Summary of the method: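 Labelled 117-bp DNA fragment incubated with drug at increasing concentrations up to 50 μM in 1 mM Na cacodylate pH 7.0, dark, room temperature, 2 or 24 h; native polyacrylamide electrophoresis; bound/free ratio quantified relative to a 50 μM reference alkylator control; scored strong, weak (no plateau by 24 h) or none.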

[9] = system: L1210; assay: Induction of cell cycle arrest in mouse L1210 cells assessed as accumulation at S phase at 10 uM incubated for 21 hrs by propidium iodide staining based flow cytometry (reference value: 32%); type: functional
[10] = Induction of 117-bp DNA (unknown origin) alkylation assessed as incubation time required to obtain half of maximum of covalent drug/DNA complex at 50 uM incubated for 5 mins to 24 hrs by gel shift assay; summary of the method: as §1
[11] = system: L1210; assay: Induction of cell cycle arrest in mouse L1210 cells assessed as accumulation at S phase at 2.5 uM incubated for 21 hrs by propidium iodide staining based flow cytometry (reference value: 32%); type: functional

SMILES | IC50 [1] [nM] | IC50 [2] [nM] | Activity [3] | Activity [4] | T1/2 [5] [h] | also measured
COc1cc2c(c3c1c(=O)c1cc4ccccc4nc1n3C)C=CC(C)(C)O2 | 11000 | 3700 | inactive |  |  | 
COc1c2c(cc3c1c(=O)c1cc4ccccc4nc1n3C)OC(C)(C)C=C2 | 24000 | 14000 | inactive |  |  | 
COc1cc2c(c3c1c(=O)c1cc4ccccc4nc1n3C)[C@@H](OC(C)=O)[C@@H](OC(C)=O)C(C)(C)O2 | 190 | 110 |  | Active | 1 | Tmax [6]: 3 h; TGI [7]: inactive
COc1cc2c(c3c1c(=O)c1cc4ccccc4nc1n3C)[C@H](OC(C)=O)[C@H](OC(C)=O)C(C)(C)O2 | 210 | 35 |  | Active | 1.5 | Tmax [6]: 3 h; TGI [7]: Active
COc1cc2c(c3c1c(=O)c1cc4ccccc4nc1n3C)[C@@H](O)[C@@H](O)C(C)(C)O2 (racemic) | 5100 |  |  |  |  | 
COc1c2c(cc3c1c(=O)c1cc4ccccc4nc1n3C)OC(C)(C)[C@@H](O)[C@H]2O (racemic) | 12500 | 7000 |  |  |  | 
COc1cc2c(c3c1c(=O)c1cc4ccccc4nc1n3C)C(OC(C)=O)C(OC(C)=O)C(C)(C)O2 (racemic) | 200 | 37 | 68% | Active |  | Activity [8]: Active; inhibition in vivo at 4 mg/kg ([7]; C38, 288 h, read-out: TGI): 95%
COc1cc2c(c3c1c(=O)c1cc4ccccc4nc1n3C)[C@@H](OC(=O)/C=C/c1ccccc1)[C@@H](OC(=O)/C=C/c1ccccc1)C(C)(C)O2 (racemic) | 5000 | 540 |  |  |  | 
COc1ccc(/C=C/C(=O)O[C@@H]2c3c(cc(OC)c4c(=O)c5cc6ccccc6nc5n(C)c34)OC(C)(C)[C@@H]2OC(=O)/C=C/c2ccc(OC)cc2)cc1 (racemic) | 9600 | 370 | 70% | Active |  | 
COc1cc2c(c3c1c(=O)c1cc4ccccc4nc1n3C)[C@@H](OC(=O)/C=C/c1ccc(C(F)(F)F)cc1)[C@@H](OC(=O)/C=C/c1ccc(C(F)(F)F)cc1)C(C)(C)O2 (racemic) | 9100 | 420 |  | Active |  | Activity [9]: 60%
COc1cc2c(c3c1c(=O)c1cc4ccccc4nc1n3C)[C@@H](O)[C@@H](OC(=O)/C=C/c1ccccc1)C(C)(C)O2 (racemic) | 110 | 30 |  | Active | 0.75 | Activity [9]: 66%; Tmax [6]: 3 h
COc1ccc(/C=C/C(=O)O[C@@H]2[C@H](O)c3c(cc(OC)c4c(=O)c5cc6ccccc6nc5n(C)c34)OC2(C)C)cc1 (racemic) | 290 | 23 | 76% | Active |  | 
COc1cc2c(c3c1c(=O)c1cc4ccccc4nc1n3C)[C@@H](O)[C@@H](OC(=O)/C=C/c1ccc(C(F)(F)F)cc1)C(C)(C)O2 (racemic) | 90 | 13 | 69% | Active | 2 | Tmax [6]: 8 h; T1/2 [10]: 2 h
COc1cc2c(c3c1c(=O)c1cc4ccccc4nc1n3C)[C@@H](OC(C)=O)[C@@H](OC(=O)/C=C/c1ccccc1)C(C)(C)O2 (racemic) | 2100 | 320 | 73% | Active |  | 
COc1ccc(/C=C/C(=O)O[C@@H]2[C@H](OC(C)=O)c3c(cc(OC)c4c(=O)c5cc6ccccc6nc5n(C)c34)OC2(C)C)cc1 (racemic) | 2900 | 470 | 70% | inactive |  | 
COc1cc2c(c3c1c(=O)c1cc4ccccc4nc1n3C)[C@@H](OC(C)=O)[C@@H](OC(=O)/C=C/c1ccc(C(F)(F)F)cc1)C(C)(C)O2 (racemic) | 3800 | 390 |  | Active |  | Activity [11]: 73%
COc1cc2c(c3c1c(=O)c1cc4ccccc4nc1n3C)[C@H]1OC(=O)O[C@H]1C(C)(C)O2 (racemic) | 120 | 41 | 76% | Active |  | 
COc1c2c(cc3c1c(=O)c1cc4ccccc4nc1n3C)OC(C)(C)[C@@H](OC(C)=O)[C@H]2OC(C)=O (racemic) | 10300 | 8800 |  | inactive |  | 
COc1c2c(cc3c1c(=O)c1cc4ccccc4nc1n3C)OC(C)(C)[C@H]1OC(=O)O[C@@H]21 (racemic) | 20000 | 12000 | 68% | Active |  | 
COc1cc2c(c3c1c(=O)c1cc4ccccc4cc1n3C)[C@@H](OC(C)=O)[C@@H](OC(C)=O)C(C)(C)O2 (racemic) |  | 100 | 73% | Active | 0.5 | Tmax [6]: 2 h
COc1cc2c(c3c1c(=O)c1cc4ccccc4cc1n3C)C(OC(C)=O)C(OC(C)=O)C(C)(C)O2 (single isomer, unassigned; (+)) |  |  |  |  | 0.333 | 
COc1cc2c(c3c1c(=O)c1cc4ccccc4cc1n3C)C(OC(C)=O)C(OC(C)=O)C(C)(C)O2 (single isomer, unassigned; (-)) |  |  |  |  | 0.333 | 
COc1cc2c(c3c1c(=O)c1ccccc1n3C)C=CC(C)(C)O2 [ACRONINE] |  | 3700 |  |  |  | 

— ChEMBL document CHEMBL3352761, “Synthesis, antitumor activity, and mechanism of action of benzo[b]chromeno[6,5-g][1,8]naphthyridin-7-one analogs of acronycine” (J Med Chem, 2014)
